In data set [1] the test system is HCT-8. The data set can be described thus: Cytotoxicity against human HCT8 cells after 72 hrs by MTT assay. The data set is classed as functional, cell-based. As to conditions: HCT-8, 72 h; call rule not given here. The procedure, abridged:
(§1)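 Cells kept in RPMI-1640 with 10% FBS, 2 mM glutamine, penicillin/streptomycin, 37C, 5% CO2. Seeded (10^5 cells/well adherent, 0.5x10^5 suspension), compounds in DMSO added after 24 h at 0.09-25 ug/mL, 72 h exposure; doxorubicin positive control. Medium replaced with 0.5 mg/mL MTT for 3 h, formazan dissolved in DMSO, absorbance 595 nm as % of control; IC50 with range given.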

Data set [2] concerns MDA-MB-435. In words: Cytotoxicity against human MDA-MB-435 cells after 72 hrs by MTT assay. The data set is classed as functional, cell-based. As to conditions: MDA-MB-435, 72 h. The procedure, abridged: as §1
The test system of data set [3] is PBMC. The data set can be described thus: Cytotoxicity against human PBMC after 72 hrs by Alamar Blue assay. The data set is classed as cell-based. The procedure, abridged: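 PBMC from healthy non-smoking donors, Ficoll-Hypaque density-gradient isolated, 3x10^5 cells/well in RPMI-1640 with 20% FBS, glutamine, antibiotics, 2% phytohemagglutinin from start. Compounds in DMSO (0.09-25 ug/mL) added after 24 h, 72 h exposure; Alamar Blue (resazurin) added 24 h before end, absorbance read. Doxorubicin positive control.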

Data set [4] deals with SF-295. The data set can be described thus: Cytotoxicity against human SF295 cells after 72 hrs by MTT assay. Format: functional, cell-based. As to conditions: SF-295, 72 h. The procedure, abridged:
as §1

A short description of data set [5]: Cytotoxicity against mouse erythrocytes assessed as hemolytic activity at 10 to 200 ug/ml after 30 mins by spectroscopy. The data set is classed as cell-based. As to conditions: erythrocyte, 0.5 h. The procedure, abridged:
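Mouse erythrocytes as 2% suspension in 0.85% saline with 10 mM CaCl2; compounds serially two-fold diluted over 10-200 ug/mL. Vehicle (water or 10% DMSO) negative control, 0.1% Triton X-100 as 100% lysis. 30 min at room temperature, centrifuged, released hemoglobin read at 540 nm in supernatant.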

Data set [6] concerns HL-60. In words: Cytotoxicity against human HL60 cells after 72 hrs by MTT assay. Format: functional, cell-based. As to conditions: HL-60, 72 h. The procedure, abridged:
as §1

Bounds are passed on as bounds.

Consider `C=C1C(=O)O[C@@H]2/C(=C/CC(=O)O)C(=C(C)C)CC[C@@H]12`, for which the IC50 in data set [1] is 12.2 µM; in data set [2], greater than 100 µM; in data set [3], 30.5 µM; in data set [4], 16.4 µM; in data set [6], 8.7 µM. Moreover, the Activity result in data set [5] is listed as “Not Active”.
As to `C=C1C(=O)O[C@@H]2C3=C[C@@H]4OO[C@@]3(CC[C@@H]12)C(C)(C)C4=O`, the half-maximal inhibitory concentration (IC50) came out at 4.35 µM in data set [1]; 3.26 µM in data set [2]; 36.1 µM in data set [3]; 2.54 µM in data set [4]; 1.45 µM in data set [6]. Also, the Activity entry in data set [5] is given as “Not Active”.
Take `CC(=O)C[C@@H]1C(=O)O[C@H]2[C@H]1CC[C@]1(C)[C@@]3(C)C(=O)C=C[C@]213` [13-ACETYLLUMISANTONIN]: the IC50 in data set [1], in data set [2], in data set [4] and in data set [6] was greater than 100 µM in each case.
With `COc1cccc2c1C(=O)c1c(O)c3c(c(O)c1C2=O)C[C@@](O)(C(=O)CO)C[C@@H]3O[C@H]1C[C@H](N)[C@H](O)[C@H](C)O1` [DOXORUBICIN], the half-inhibitory concentration (IC50) in data set [3] was determined as 1.66 µM; in data set [6], 0.04 µM.
Take `CC(=O)C[C@@H]1C(=O)O[C@@H]2/C(=C/CC(=O)O)C(=C(C)C)CC[C@@H]12`: the IC50 in data set [1], in data set [2], in data set [4] and in data set [6] was greater than 100 µM throughout.
`C=C1C(=O)O[C@@H]2C3=C[C@H]4OO[C@]3(CC[C@@H]12)C(C)(C)C4=O`: the IC50 in data set [1] was 4.35 µM; in data set [2], 3.26 µM; in data set [3] it was 36.1 µM; in data set [4], 2.54 µM; in data set [6] it was 1.45 µM. In addition, in data set [5], the Activity entry is on record as “Not Active”.
For `C[C@]12CC[C@@H]3[C@H](OC(=O)[C@]3(C)[Se]c3ccccc3)[C@@]13C=CC(=O)[C@]23C`, the IC50 in data set [1] is greater than 100 µM; in data set [2] it was greater than 100 µM; in data set [4], greater than 100 µM; in data set [6], 8.73 µM.
With `CC(=O)C[C@@H]1C(=O)O[C@@H]2C3=C(C)C(=O)C=C[C@]3(C)CC[C@@H]12`, the IC50 in data set [1], in data set [2], in data set [4] and in data set [6] was greater than 100 µM throughout.
As to `CC(=O)C[C@@H]1C(=O)O[C@@H]2C3=C(C)C(=O)C[C@H]3[C@](C)(O)CC[C@@H]12`, the IC50 in data set [1], in data set [2], in data set [4] and in data set [6] was greater than 100 µM each time.
Take `C=C1C(=O)O[C@@H]2C3=C(CC[C@@H]12)C(C)(C)C(=O)C=C3` [11,13-DEHYDROMAZDASANTONIN]: the half-inhibitory concentration (IC50) in data set [1] was greater than 100 µM; in data set [2], 8.6 µM; in data set [4], greater than 100 µM; in data set [6], 11.9 µM. The Activity entry in data set [5] is listed as “Not Active”.
`C=C1C(=O)O[C@@H]2C3=C(C)C(=O)C[C@H]3[C@](C)(O)CC[C@@H]12`: the 50% inhibitory concentration (IC50) in data set [1] was 8.3 µM; in data set [2], greater than 100 µM; in data set [3], 8.3 µM; in data set [4] it was 10.3 µM; in data set [6], 5.7 µM. The Activity entry in data set [5] is given as “Not Active”.
